ChEMBL document CHEMBL4706571, “Structure-activity relationship study of tryptophan-based butyrylcholinesterase inhibitors” (Eur J Med Chem, 2020)
Calls of active or inactive are those of the source.

Tests used:
[1] = molecular target: Cholinesterase (Homo sapiens, UniProt P06276); experiment: Inhibition of human BChE using butyrylthiocholineiodide as substrate measured for 5 mins by Ellman's method
Summary of the method: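 Human BChE at about 1 nM was preincubated for 5 min at 20 °C with compound and Ellman's reagent in 0.1 M phosphate buffer, pH 8.0, with 1% final DMSO. The reaction was started with butyrylthiocholine iodide and A412 read for 1 min from initial rates. Activity was corrected by an enzyme-free buffer blank. IC50 was fitted from at least seven concentrations.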

[2] = molecular target: Acetylcholinesterase (Homo sapiens, UniProt P22303); experiment: Inhibition of human AChE using acetylthiocholine iodide as substrate measured for 5 mins by Ellman's method
Acetylcholinesterase, sequence (P22303 whole entry): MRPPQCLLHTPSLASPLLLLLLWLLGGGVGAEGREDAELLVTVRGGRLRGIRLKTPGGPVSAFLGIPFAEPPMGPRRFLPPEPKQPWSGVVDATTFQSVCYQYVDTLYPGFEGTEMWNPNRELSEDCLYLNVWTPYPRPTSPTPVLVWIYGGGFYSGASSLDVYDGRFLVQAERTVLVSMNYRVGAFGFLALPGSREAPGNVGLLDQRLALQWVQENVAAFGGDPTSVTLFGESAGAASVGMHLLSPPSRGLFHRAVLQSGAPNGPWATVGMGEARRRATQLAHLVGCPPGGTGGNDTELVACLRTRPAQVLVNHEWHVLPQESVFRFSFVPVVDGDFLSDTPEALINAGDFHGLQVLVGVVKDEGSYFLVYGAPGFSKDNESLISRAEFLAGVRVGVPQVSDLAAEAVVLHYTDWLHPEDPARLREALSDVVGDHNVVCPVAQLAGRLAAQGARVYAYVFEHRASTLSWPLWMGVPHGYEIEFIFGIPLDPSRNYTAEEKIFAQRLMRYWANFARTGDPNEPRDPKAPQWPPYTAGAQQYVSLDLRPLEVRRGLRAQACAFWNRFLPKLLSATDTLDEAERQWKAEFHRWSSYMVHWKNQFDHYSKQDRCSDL
Summary of the method: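 Human AChE at about 50 pM was preincubated for 5 min at 20 °C with compound (DMSO stock) and Ellman's reagent in 0.1 M phosphate buffer, pH 8.0, with 1% final DMSO. Acetylthiocholine iodide was then added and A412 followed for 1 min. Residual activity = (vi − b)/(vo − b), with b a blank lacking enzyme. IC50 used at least seven concentrations.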

[3] = Neurotoxicity in mouse assessed as effect in locomotor activity at 30 mg/kg, ip measured up to 60 mins by rotarod test; format: toxicity, organism-based; conditions: in vivo, 1 h
Summary of the method: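 Mice trained 3 consecutive days on rotarod (2 cm rod, 18 rpm); 24 h later dosed i.p. with 30 mg/kg in 1% Tween 80 or vehicle, tested after 60 min at 6, 18 and 24 rpm. Motor impairment defined as failure to stay on for 60 s; expressed as mean time on rod.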

[4] = system: Mus musculus; experiment: Cognitive enhancing effect in C57BL/6J mouse model of scopolamine-induced memory impairment model assessed as escape latency time at 10 to 30 mg/kg, ip administered for 7 days and 60 mins before trail by Morris water maze test relative to control; format: functional, organism-based; conditions: dose 10-30 mg/kg, time 7.0 day
[5] = system: Mus musculus; experiment: Cognitive enhancing effect in intraperitoneally dosed C57BL/6J mouse model of scopolamine-induced memory impairment assessed as enhancement of long-term memory retrieval by measuring latency time to find former escape box location in acquisition phase measured on day 12 by Barnes maze test; format: functional, organism-based
Summary of the method: (§1)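 C57BL/6J mice, Barnes maze: scopolamine 1 mg/kg s.c. 30 min before first daily trial; compound in 1% Tween 80 i.p. 60 min before, daily during 4-day acquisition (four trials/day, 15-min intervals). Drug-off probe day 5 (short-term) and day 12 (long-term): escape box removed, 90 s exploration, latency to former box location and primary errors recorded. n = 7–9; one-way ANOVA, Dunnett's.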

[6] = system: Mus musculus; experiment: Cognitive enhancing effect in intraperitoneally dosed C57BL/6J mouse model of scopolamine-induced memory impairment assessed as enhancement of short-term memory retrieval by measuring latency time to find former escape box location in acquisition phase measured on day 5 by Barnes maze test; format: functional, organism-based; summary of the method: as §1
[7] = system: Mus musculus; experiment: Anti-amnesic activity in CD-1 mouse model of scopolamine-induced memory impairment assessed as step-through latency time to enter dark compartment in retention trail on day 2 at 10 to 30 mg/kg, ip administered 60 mins before trail by passive avoidance test; format: functional, organism-based; conditions: dose 10-30 mg/kg
Summary of the method: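 CD-1 mice, passive avoidance: scopolamine 1 mg/kg s.c. in 0.9% saline 30 min before trial; test article suspended in 1% Tween 80, i.p. 60 min before trial (controls 1% Tween 80 i.p.). Acquisition trial: 30 s in lit compartment, gate opened, step-through latency to dark chamber recorded; retention trial 24 h later. n = 8–9.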

[8] = system: Mus musculus; experiment: Cognitive enhancing effect in intraperitoneally dosed C57BL/6J mouse model of scopolamine-induced memory impairment assessed as enhancement of learning abilities and working memory by measuring escape latency time to reach target in acquisition phase measured on day 5 by Barnes maze test; format: functional, organism-based; summary of the method: as §1

Cholinesterase, sequence (P06276 whole entry): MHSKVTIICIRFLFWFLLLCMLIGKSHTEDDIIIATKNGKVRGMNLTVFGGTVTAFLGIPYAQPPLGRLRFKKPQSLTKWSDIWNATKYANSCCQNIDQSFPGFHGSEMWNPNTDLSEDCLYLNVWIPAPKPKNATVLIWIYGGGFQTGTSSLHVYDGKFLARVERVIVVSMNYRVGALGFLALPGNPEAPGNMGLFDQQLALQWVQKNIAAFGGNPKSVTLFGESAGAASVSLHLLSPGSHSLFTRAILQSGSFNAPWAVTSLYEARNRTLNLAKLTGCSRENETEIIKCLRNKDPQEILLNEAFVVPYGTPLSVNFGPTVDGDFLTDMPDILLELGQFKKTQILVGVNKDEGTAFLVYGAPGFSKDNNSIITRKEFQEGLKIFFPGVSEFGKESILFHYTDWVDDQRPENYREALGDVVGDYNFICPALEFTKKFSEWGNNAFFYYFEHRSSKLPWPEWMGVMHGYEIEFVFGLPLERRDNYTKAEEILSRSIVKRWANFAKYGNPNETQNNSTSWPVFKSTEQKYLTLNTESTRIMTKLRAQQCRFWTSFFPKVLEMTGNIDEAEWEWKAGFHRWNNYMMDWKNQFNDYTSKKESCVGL

SMILES	IC50 [1]	other results
CCCCN[C@@H](Cc1c[nH]c2ccccc12)C(=O)NCCC1CCN(c2ccccc2)CC1	5.6 nM	
CCCCN[C@@H](Cc1c[nH]c2ccccc12)C(=O)NCCC1CCN(CCc2ccccc2)CC1	3.8 nM	
CCCCN[C@@H](Cc1c[nH]c2ccccc12)C(=O)NCCC1CCCN(Cc2ccccc2)CC1 (mixture of isomers)	2.8 nM	IC50 [2]: 16000 nM
CCCCN[C@@H](Cc1c[nH]c2ccccc12)C(=O)NCCC1CCCCCC1	22 nM	Activity [3]: Non-Toxic; Activity [4]: inactive; Activity [5]: Active; Activity [6]: inactive; Activity [7]: inactive; Activity [8]: inactive
CCCCN[C@@H](Cc1c[nH]c2ccccc12)C(=O)NCCC1CCCN(Cc2ccccc2)C1 (mixture of isomers)	9 nM	
CCCCN(CCCC)[C@@H](Cc1c[nH]c2ccccc12)C(=O)N1CCC(Cc2ccccc2)CC1	76 nM	
CCCCN[C@@H](CC(C)C)C(=O)NCCC1CCCCCC1	36300 nM	
CCCCN[C@@H](Cc1c[nH]c2ccccc12)C(=O)NCCC1CCCN(Cc2ccc(OC)cc2)CC1 (mixture of isomers)	100 nM	
CCCCN[C@@H](Cc1c[nH]c2ccccc12)C(=O)N1CCCC1c1ccccc1 (stereo partly drawn)	990 nM	
CCCCN[C@@H](Cc1c[nH]c2ccccc12)C(=O)NCCC1CCN(Cc2ccccc2)CC1	2 nM	IC50 [2]: 25400 nM
CCCCN[C@@H](Cc1c[nH]c2ccccc12)C(=O)NCCC1CCN(CC2CCN(C)CC2)CC1	6600 nM	IC50 [2]: 29700 nM
CCCCN[C@@H](Cc1c[nH]c2ccccc12)C(=O)NCCC1CCCC(c2ccccc2)C1 (mixture of isomers)	6.6 nM	
CCCCN[C@@H](Cc1ccccc1)C(=O)NCCC1CCCCCC1	609 nM	
CCCCN[C@@H](Cc1c[nH]c2ccccc12)C(=O)NCCC1CCCN(Cc2c(F)c(F)cc(F)c2F)CC1 (mixture of isomers)	5.9 nM	
